ChEMBL document CHEMBL3351593, “Potent nonimmunosuppressive cyclophilin inhibitors with improved pharmaceutical properties and decreased transporter inhibition” (J Med Chem, 2014)

Columns and labels:
Hepatitis C virus [1] = experiment: Antiviral activity against HCV subtype 1b in human Huh7.5 cells expressing subgenomic HCV replicons and coexpressing luciferase reporter gene; assay type: functional, cell-based, Hepacivirus hominis; details: genotype 1b, Huh-7
Outline: (§1)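 Stable Huh7.5 lines carrying genotype 1a or 1b subgenomic replicons with luciferase reporter, made by RNA electroporation and G418 selection. Assay run in phenol red-free DMEM without G418, sixteen half-log compound dilutions, in triplicate. Luciferase signal read after 72 h relative to DMSO controls, giving EC50.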

[2] = biological target: T1, Solute carrier organic anion transporter family member 1B1 (Homo sapiens, UniProt Q9Y6L6); experiment: Inhibition of OATP1B1 (unknown origin) expressed in CHO cells using 8-fluorescein-cAMP substrate by fluorescent photometry; assay type: ADME, cell-based
T1 sequence (Q9Y6L6 whole entry): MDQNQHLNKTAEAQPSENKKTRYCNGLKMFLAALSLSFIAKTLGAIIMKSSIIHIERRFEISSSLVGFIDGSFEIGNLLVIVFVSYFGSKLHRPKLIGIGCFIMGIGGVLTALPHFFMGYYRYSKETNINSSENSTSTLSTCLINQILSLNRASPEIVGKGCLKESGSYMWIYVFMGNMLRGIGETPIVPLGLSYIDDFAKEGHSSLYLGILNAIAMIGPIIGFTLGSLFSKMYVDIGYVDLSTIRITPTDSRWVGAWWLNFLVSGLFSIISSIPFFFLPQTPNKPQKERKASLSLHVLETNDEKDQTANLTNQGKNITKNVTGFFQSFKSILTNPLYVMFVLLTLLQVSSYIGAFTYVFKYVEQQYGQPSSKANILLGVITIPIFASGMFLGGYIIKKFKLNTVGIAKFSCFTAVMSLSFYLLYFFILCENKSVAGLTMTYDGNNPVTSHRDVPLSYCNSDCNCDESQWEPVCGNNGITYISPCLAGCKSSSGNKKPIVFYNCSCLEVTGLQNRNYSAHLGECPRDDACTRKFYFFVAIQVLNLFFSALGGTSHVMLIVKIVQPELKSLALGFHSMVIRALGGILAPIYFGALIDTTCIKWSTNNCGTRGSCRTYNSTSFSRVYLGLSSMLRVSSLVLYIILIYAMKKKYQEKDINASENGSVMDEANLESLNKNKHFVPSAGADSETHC
Outline: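 CHO-OATP1B1 cells and vector control cells cultured 2 days, then washed and equilibrated 15 min in HBSS + 10 mM HEPES. Exposed 10 min to 2.5 μM 8-fluorescein-cAMP with inhibitor at 0−30 μM (up to 1% DMSO). Cells washed and lysed, uptake measured by fluorescence, and IC50 taken from the concentration-response curve.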

[3] = biological target: Peptidyl-prolyl cis-trans isomerase A (Homo sapiens, UniProt P62937); experiment: Binding affinity to human cyclophilin A by surface plasmon resonance method
Sequence of Peptidyl-prolyl cis-trans isomerase A (P62937 whole entry): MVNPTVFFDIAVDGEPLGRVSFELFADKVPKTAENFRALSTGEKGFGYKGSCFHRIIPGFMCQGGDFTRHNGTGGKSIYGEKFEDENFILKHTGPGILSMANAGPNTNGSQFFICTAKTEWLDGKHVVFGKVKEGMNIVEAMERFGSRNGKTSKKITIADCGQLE

[4] = biological target: Peptidyl-prolyl cis-trans isomerase F, mitochondrial (Homo sapiens, UniProt P30405); experiment: Binding affinity to human cyclophilin F by surface plasmon resonance method
Sequence of Peptidyl-prolyl cis-trans isomerase F, mitochondrial (P30405 whole entry): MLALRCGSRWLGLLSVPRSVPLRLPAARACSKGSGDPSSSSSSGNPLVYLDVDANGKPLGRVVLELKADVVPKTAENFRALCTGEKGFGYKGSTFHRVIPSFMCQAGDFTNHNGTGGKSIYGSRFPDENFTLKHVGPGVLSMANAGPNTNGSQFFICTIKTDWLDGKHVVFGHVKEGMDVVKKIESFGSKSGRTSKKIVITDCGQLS
Outline: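 Surface plasmon resonance with biotinylated cyclophilin protein, single-cycle kinetics. Running buffer 10 mM HEPES pH 7.4, 150 mM NaCl, 0.05% P20, 3% DMSO, with inhibitor present. Compound injected at several concentrations, 1 min contact each at 50 μL/min, then 10 min final dissociation. kon, koff and KD obtained from a 1:1 binding model fit.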

Hepatitis C virus [5] = experiment: Antiviral activity against HCV subtype 1a in human Huh7.5 cells expressing subgenomic HCV replicons and coexpressing luciferase reporter gene; assay type: functional, cell-based, Hepacivirus hominis; details: Huh-7; outline: as §1
[6] = Cytotoxicity against human MT4 cells by CDCF probe based assay; assay type: cell-based
Hepatitis C virus [7] = experiment: Antiviral activity against HCV subtype 1b in human Huh7.5 cells expressing subgenomic HCV replicons and coexpressing luciferase reporter gene in presence of 40% human serum; assay type: functional, cell-based, Hepacivirus hominis; details: genotype 1b, Huh-7
Outline: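 Genotype 1b luciferase replicon in Huh7.5 cells with 40% human serum added to the assay medium, in phenol red-free DMEM without G418. Sixteen half-log dilutions in triplicate. Luciferase read after 72 h relative to DMSO-treated cells, giving EC50.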

[8] = biological target: Peptidyl-prolyl cis-trans isomerase B (Homo sapiens, UniProt P23284); experiment: Binding affinity to human cyclophilin B by surface plasmon resonance method
Sequence of Peptidyl-prolyl cis-trans isomerase B (P23284 whole entry): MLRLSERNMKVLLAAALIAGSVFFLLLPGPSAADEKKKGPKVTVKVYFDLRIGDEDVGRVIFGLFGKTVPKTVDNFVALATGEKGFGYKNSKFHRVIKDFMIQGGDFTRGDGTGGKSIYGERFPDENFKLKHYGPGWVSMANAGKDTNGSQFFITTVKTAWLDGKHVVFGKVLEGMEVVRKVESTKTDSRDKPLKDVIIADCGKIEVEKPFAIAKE
Outline: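 Biotinylated cyclophilin proteins examined by single-cycle kinetics SPR. Running buffer 10 mM HEPES pH 7.4, 150 mM NaCl, 0.05% P20, 3% DMSO, with inhibitor. Each concentration injected for 1 min at 50 μL/min, then 10 min dissociation. kon, koff and KD obtained from a 1:1 binding fit.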

PBMC = experiment: Cytotoxicity against PHA-stimulated human PBMC by 5-bromo-2'-deoxyuridine incorporation assay; assay type: cell-based
Outline: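 Fresh PBMCs from two human donors in X-VIVO 15 medium, stimulated with PHA. Seven concentrations taken from a half-log series. Incubated 60 h at 37 °C, 5% CO2, with BrdU added for the final 12 h. Incorporation read by anti-BrdU ELISA at 450 nm. Percent inhibition against PHA-stimulated untreated cells after background subtraction, four-parameter fit giving IC50.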

Cytochrome P450 3A4 = Cytochrome P450 3A4 (Homo sapiens, UniProt P08684); experiment: Time dependent inhibition of CYP3A4 (unknown origin); assay type: ADME; details: TDE = time-dependent effect
Sequence of Cytochrome P450 3A4 (P08684 whole entry): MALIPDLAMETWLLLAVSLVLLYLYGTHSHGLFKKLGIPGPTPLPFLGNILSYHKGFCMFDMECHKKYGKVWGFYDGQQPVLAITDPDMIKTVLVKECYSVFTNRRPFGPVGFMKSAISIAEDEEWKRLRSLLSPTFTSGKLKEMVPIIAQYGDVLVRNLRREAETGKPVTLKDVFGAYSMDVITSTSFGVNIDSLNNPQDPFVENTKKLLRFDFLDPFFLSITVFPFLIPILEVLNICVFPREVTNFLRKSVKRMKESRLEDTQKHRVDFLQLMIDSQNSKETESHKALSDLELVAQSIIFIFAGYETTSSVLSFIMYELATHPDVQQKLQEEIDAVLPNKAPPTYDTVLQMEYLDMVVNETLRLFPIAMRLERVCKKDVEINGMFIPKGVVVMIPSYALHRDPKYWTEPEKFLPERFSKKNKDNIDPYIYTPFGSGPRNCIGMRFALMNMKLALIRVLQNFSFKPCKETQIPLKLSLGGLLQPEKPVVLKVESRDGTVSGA

Row | EC50 (Hepatitis C virus [1]) [nM] | IC50 [2] [nM] | Kd [3] [nM] | inhibition (INH) (Cytochrome P450 3A4) | Compound | Kd [4] [nM] | EC50 (Hepatitis C virus [5]) [nM] | CC50 [6] [µM] | EC50 (Hepatitis C virus [7]) [nM] | Kd [8] [nM] | IC50 (PBMC) [µM]
1 | 42 | 2000 | 1.8 |  | C/C=C/C[C@@H](C)[C@@H](O)[C@H]1C(=O)N[C@@H](CC)C(=O)N(C)[C@H](C)C(=O)N(C)[C@@H]([C@H](C)CN(C)CCOC)C(=O)N[C@@H](C(C)C)C(=O)N(C)[C@@H](CC(C)C)C(=O)N[C@@H](C)C(=O)N[C@H](C)C(=O)N(C)[C@@H](CC(C)C)C(=O)N(C)[C@@H](CC(C)C)C(=O)N(C)[C@@H](C(C)C)C(=O)N1C |  |  |  |  |  | 
2 | 33 | 4300 | 3.1 |  | C/C=C/C[C@@H](C)[C@@H](O)[C@H]1C(=O)N[C@@H](CC)C(=O)N(C)[C@H](C)C(=O)N(C)[C@@H]([C@H](C)CN2CCOCC2)C(=O)N[C@@H](C(C)C)C(=O)N(C)[C@@H](CC(C)C)C(=O)N[C@@H](C)C(=O)N[C@H](C)C(=O)N(C)[C@@H](CC(C)C)C(=O)N(C)[C@@H](CC(C)C)C(=O)N(C)[C@@H](C(C)C)C(=O)N1C |  |  |  |  |  | 
3 | 36 | 2800 | 1.7 |  | C/C=C/C[C@@H](C)[C@@H](O)[C@H]1C(=O)N[C@@H](CC)C(=O)N(C)[C@H](C)C(=O)N(C)[C@@H]([C@H](C)COC)C(=O)N[C@@H](C(C)C)C(=O)N(C)[C@@H](CC(C)C)C(=O)N[C@@H](C)C(=O)N[C@H](C)C(=O)N(C)[C@@H](CC(C)C)C(=O)N(C)[C@@H](CC(C)C)C(=O)N(C)[C@@H](C(C)C)C(=O)N1C |  |  |  |  |  | 
4 | 221 |  |  |  | C/C=C/C[C@@H](C)[C@@H](O)[C@H]1C(=O)N[C@@H](CC)C(=O)N(C)C(SCCN(C)C)C(=O)N(C)[C@@H](CC(C)(C)O)C(=O)N[C@@H](C(C)C)C(=O)N(C)[C@@H](CC(C)C)C(=O)N[C@@H](C)C(=O)N[C@H](C)C(=O)N(C)[C@@H](CC(C)C)C(=O)N(C)[C@@H](CC(C)C)C(=O)N(C)[C@@H](C(C)C)C(=O)N1C (single isomer, unassigned) [SCY 635] | 3.1 | 263 |  | 192 | 2.9 | 4.7
5 | 36 | 6400 | 1.1 |  | C/C=C/C[C@@H](C)[C@@H](O)[C@H]1C(=O)N[C@@H](CC)C(=O)N(C)[C@H](C)C(=O)N(C)[C@@H]([C@H](C)COCCN2CCOCC2)C(=O)N[C@@H](C(C)C)C(=O)N(C)[C@@H](CC(C)C)C(=O)N[C@@H](C)C(=O)N[C@H](C)C(=O)N(C)[C@@H](CC(C)C)C(=O)N(C)[C@@H](CC(C)C)C(=O)N(C)[C@@H](C(C)C)C(=O)N1C |  |  |  |  |  | 
6 | 42 | 1800 | 2.5 |  | C/C=C/C[C@@H](C)[C@@H](O)[C@H]1C(=O)N[C@@H](CC)C(=O)N(C)[C@H](C)C(=O)N(C)[C@@H]([C@H](C)CN2CC3CCC(C2)O3)C(=O)N[C@@H](C(C)C)C(=O)N(C)[C@@H](CC(C)C)C(=O)N[C@@H](C)C(=O)N[C@H](C)C(=O)N(C)[C@@H](CC(C)C)C(=O)N(C)[C@@H](CC(C)C)C(=O)N(C)[C@@H](C(C)C)C(=O)N1C |  |  |  |  |  | 
7 | 37 | 1800 | 1.9 |  | C/C=C/C[C@@H](C)[C@@H](O)[C@H]1C(=O)N[C@@H](CC)C(=O)N(C)[C@H](C)C(=O)N(C)[C@@H]([C@H](C)CN2CCCOCC2)C(=O)N[C@@H](C(C)C)C(=O)N(C)[C@@H](CC(C)C)C(=O)N[C@@H](C)C(=O)N[C@H](C)C(=O)N(C)[C@@H](CC(C)C)C(=O)N(C)[C@@H](CC(C)C)C(=O)N(C)[C@@H](C(C)C)C(=O)N1C |  |  |  |  |  | 
8 | 29 |  | 1.4 |  | C/C=C/C[C@@H](C)[C@@H](O)[C@H]1C(=O)N[C@@H](CC)C(=O)N(C)[C@H](C)C(=O)N(C)[C@@H]([C@H](C)CN2CCC(C#N)CC2)C(=O)N[C@@H](C(C)C)C(=O)N(C)[C@@H](CC(C)C)C(=O)N[C@@H](C)C(=O)N[C@H](C)C(=O)N(C)[C@@H](CC(C)C)C(=O)N(C)[C@@H](CC(C)C)C(=O)N(C)[C@@H](C(C)C)C(=O)N1C |  |  |  |  |  | 
9 | 29 |  | 1.1 | tde | C/C=C/C[C@@H](C)[C@@H](O)[C@H]1C(=O)N[C@@H](CC)C(=O)N(C)[C@H](C)C(=O)N(C)[C@@H]([C@H](C)CCN2CCOCC2)C(=O)N[C@@H](C(C)C)C(=O)N(C)[C@@H](CC(C)C)C(=O)N[C@@H](C)C(=O)N[C@H](C)C(=O)N(C)[C@@H](CC(C)C)C(=O)N(C)[C@@H](CC(C)C)C(=O)N(C)[C@@H](C(C)C)C(=O)N1C |  |  |  |  |  | 
10 | 28 | 1000 | 1.3 |  | C/C=C/C[C@@H](C)[C@@H](O)[C@H]1C(=O)N[C@@H](CC)C(=O)N(C)[C@H](C)C(=O)N(C)[C@@H]([C@H](C)CC#N)C(=O)N[C@@H](C(C)C)C(=O)N(C)[C@@H](CC(C)C)C(=O)N[C@@H](C)C(=O)N[C@H](C)C(=O)N(C)[C@@H](CC(C)C)C(=O)N(C)[C@@H](CC(C)C)C(=O)N(C)[C@@H](C(C)C)C(=O)N1C |  |  |  |  |  | 
11 | 44 |  | 4 |  | C/C=C/C[C@@H](C)[C@@H](O)[C@H]1C(=O)N[C@@H](CC)C(=O)N(C)[C@H](C)C(=O)N(C)[C@@H]([C@H](C)CN2CCC(F)(F)C2)C(=O)N[C@@H](C(C)C)C(=O)N(C)[C@@H](CC(C)C)C(=O)N[C@@H](C)C(=O)N[C@H](C)C(=O)N(C)[C@@H](CC(C)C)C(=O)N(C)[C@@H](CC(C)C)C(=O)N(C)[C@@H](C(C)C)C(=O)N1C |  |  |  |  |  | 

Row | Compound | EC50 (Hepatitis C virus [1]) [nM] | IC50 [2] [nM] | Kd [3] [nM] | inhibition (INH) (Cytochrome P450 3A4) | Kd [4] [nM] | EC50 (Hepatitis C virus [5]) [nM] | CC50 [6] [µM] | EC50 (Hepatitis C virus [7]) [nM] | Kd [8] [nM] | IC50 (PBMC) [µM]
12 | C/C=C/C[C@@H](C)[C@@H](O)[C@H]1C(=O)N[C@@H](CC)C(=O)N(C)CC(=O)N(C)[C@@H]([C@@H](C)CC)C(=O)N[C@@H](C(C)C)C(=O)N(C)[C@@H](CC(C)C)C(=O)N[C@@H](C)C(=O)N[C@H](C)C(=O)N(C)[C@@H](CC(C)C)C(=O)N(C)[C@@H](CC(C)C)C(=O)N(C)[C@@H](C(C)C)C(=O)N1C [NIM811] | 97 |  | 7.5 |  | 4.2 | 217 | 13 | 210 | 7.4 | 2.4
